Laboratory results from ChEMBL document CHEMBL1139184, “Identification of a series of tetrahydroisoquinoline derivatives as potential therapeutic agents for breast cancer” (2007).
Activity calls are given as the source filed them. The calls are words filed in the database; no cut-off is given here.

Tests used:
MCF7 [1] = assay: Enhancement of growth of estrogen receptor positive MCF7 cells at 5 uM after 48 hrs by MTT assay relative to DMSO; assay type: functional, cell-based; conditions: Homo sapiens
Outline: (§1)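 Cells were seeded, left to attach for 24 h, then switched to phenol red-free DMEM with 5% charcoal-stripped FBS. After a further 24 h, compound was added at 5 µM in DMSO (final DMSO ≤0.1%) and incubated 48 h. Viability was read as absorbance at 570 nm by MTT-type kit and expressed relative to DMSO, mean of three determinations.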

[2] = biological target: T1, Estrogen receptor (Homo sapiens) (UniProt P03372); assay: Displacement of ES2 ligand from human recombinant ERalpha relative to tamoxifen
T1 sequence (whole entry): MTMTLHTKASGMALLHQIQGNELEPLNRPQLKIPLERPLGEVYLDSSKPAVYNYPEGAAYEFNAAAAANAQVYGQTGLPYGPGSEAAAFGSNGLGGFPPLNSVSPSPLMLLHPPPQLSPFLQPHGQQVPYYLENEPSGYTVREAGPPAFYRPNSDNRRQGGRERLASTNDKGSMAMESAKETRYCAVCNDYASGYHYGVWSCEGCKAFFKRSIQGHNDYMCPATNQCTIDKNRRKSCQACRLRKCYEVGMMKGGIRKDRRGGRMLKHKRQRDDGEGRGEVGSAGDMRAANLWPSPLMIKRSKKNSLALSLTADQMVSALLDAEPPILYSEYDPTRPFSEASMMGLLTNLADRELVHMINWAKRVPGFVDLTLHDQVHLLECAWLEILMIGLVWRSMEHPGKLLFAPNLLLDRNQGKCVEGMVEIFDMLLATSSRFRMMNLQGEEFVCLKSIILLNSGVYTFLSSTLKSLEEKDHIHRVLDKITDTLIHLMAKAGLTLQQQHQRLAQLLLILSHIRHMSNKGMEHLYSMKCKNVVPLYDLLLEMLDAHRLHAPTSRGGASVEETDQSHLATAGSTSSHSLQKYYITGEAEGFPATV
Outline: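 Fluorescence polarization competition assay. Recombinant hERa (7 nM) was preincubated with fluorescent estrogenic probe ES2 (1 nM) in screening buffer, then combined with serial DMSO dilutions of test molecule. After 1 h at room temperature, polarization was read (ex 495 nm, em 535 nm).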

MCF7 [3] = assay: Cell viability of estrogen receptor positive MCF7 cells at 5 uM after 48 hrs by MTT assay relative to DMSO; assay type: functional, Homo sapiens; outline: as §1
MDA-MB-231 = assay: Cell viability of estrogen receptor negative MDA-MB-231 cells at 5 uM after 48 hrs by MTT assay relative to DMSO; assay type: functional; outline: as §1
[4] = biological target: T1, Estrogen receptor (Homo sapiens); assay: Agonist activity at human ERalpha in T47D cells assessed as enhancement of AP1-driven transactivation at 5 uM by luciferase reporter assay relative to DMSO; assay type: functional, cell-based
Outline: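 T47D cells grown in RPMI 1640 + 10% FBS, plated in triplicate at 3 × 10⁵ cells/well in phenol red-free RPMI + 10% charcoal-stripped FBS. After 24 h, transfected with pCMV-hERa, AP1-Luc reporter and pCMV-β (β-gal normalisation). Compound at 5 µM or DMSO for 24 h. Luciferase read and normalised to β-gal. Result expressed as RLA of compound/RLA of DMSO.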

[5] = biological target: T2, Progesterone receptor (Homo sapiens) (UniProt P06401); assay: Antagonist activity at human PR in T47D cells assessed as MMTV-driven transactivation at 5 uM by luciferase reporter assay relative to progesterone; assay type: functional, cell-based; set-up: scale not given: the % may be the effect or the level left
T2 sequence (whole entry): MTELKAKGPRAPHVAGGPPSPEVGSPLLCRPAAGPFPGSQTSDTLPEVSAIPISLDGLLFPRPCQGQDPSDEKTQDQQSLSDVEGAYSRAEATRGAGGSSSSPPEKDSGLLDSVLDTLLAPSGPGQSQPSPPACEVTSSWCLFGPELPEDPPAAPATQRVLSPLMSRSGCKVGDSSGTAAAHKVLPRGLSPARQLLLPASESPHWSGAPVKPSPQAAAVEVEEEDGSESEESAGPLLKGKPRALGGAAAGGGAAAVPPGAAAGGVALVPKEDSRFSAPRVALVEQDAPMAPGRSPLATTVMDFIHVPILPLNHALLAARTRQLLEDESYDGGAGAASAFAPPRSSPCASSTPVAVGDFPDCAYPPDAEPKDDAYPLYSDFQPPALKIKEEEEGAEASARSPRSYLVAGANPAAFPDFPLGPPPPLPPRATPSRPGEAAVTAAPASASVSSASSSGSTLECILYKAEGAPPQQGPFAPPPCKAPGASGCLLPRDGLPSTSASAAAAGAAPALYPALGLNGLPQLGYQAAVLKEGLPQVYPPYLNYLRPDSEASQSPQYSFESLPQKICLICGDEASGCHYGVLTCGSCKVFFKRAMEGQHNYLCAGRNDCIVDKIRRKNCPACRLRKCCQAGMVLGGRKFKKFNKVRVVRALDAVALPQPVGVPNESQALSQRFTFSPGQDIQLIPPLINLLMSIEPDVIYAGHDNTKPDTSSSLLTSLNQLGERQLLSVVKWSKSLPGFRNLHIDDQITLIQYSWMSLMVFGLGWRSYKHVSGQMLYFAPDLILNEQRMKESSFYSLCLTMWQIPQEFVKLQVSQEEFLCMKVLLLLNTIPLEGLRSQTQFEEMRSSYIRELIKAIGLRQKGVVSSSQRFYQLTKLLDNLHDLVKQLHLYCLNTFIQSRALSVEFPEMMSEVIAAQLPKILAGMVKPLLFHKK
Outline: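 T47D cells in phenol red-free RPMI + 10% charcoal-stripped FBS, 3 × 10⁵ cells/well in triplicate. After 24 h, transfected with pCMV-hPR, pMMTV-Luc reporter and pCMV-β normaliser. Treated for 24 h in the presence of 1 nM progesterone. MMTV-driven luciferase measured on lysate and normalised to β-galactosidase luminescence.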

[6] = biological target: T1, Estrogen receptor (Homo sapiens); assay: Agonist activity at human recombinant ERalpha expressed in MCF7 cells assessed as ERE-driven transactivation at 2.5 uM by luciferase reporter assay relative to DMSO; assay type: functional, cell-based
Outline: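 MCF-7 cells in phenol red-free DMEM with 10% charcoal-stripped FBS, plated in triplicate, transfected 24 h later with pCMV-hERa, 3x-ERE-TATA-Luc and pCMV-b. Test compound (2.5 µM) or DMSO added after transfection; lysed after 24 h. Luciferase normalized to b-galactosidase; reported as ratio of compound RLA to DMSO RLA, mean of three determinations.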

SMILES	Activity (MCF7 [1])	relative binding affinity (RBA) [2]	also measured
CCCCNC(=O)CCCCCCCCCCOC[C@@H]1Cc2ccccc2CN1C(=O)c1cccc(F)c1	inactive	0.287	
CCCCNC(=O)CCCCCCCCCCOC[C@@H]1Cc2ccccc2CN1C(=O)c1cccc(O)c1	inactive	5	Activity (MCF7 [3]): 0.48; Activity (MDA-MB-231; Homo sapiens): inactive
CCCCNC(=O)CCCCCCCCCCOC[C@@H]1Cc2ccccc2CN1C(=O)c1cccc(OC)c1	inactive	0.192	
CCCCNC(=O)CCCCCCCCCCOC[C@@H]1Cc2ccccc2CN1C(=O)c1ccc(F)cc1	inactive	0.264	
CCCCNC(=O)CCCCCCCCCCOC[C@@H]1Cc2ccccc2CN1C(=O)c1cccc(Cl)c1	inactive	0.156	Activity [4]: Active; Activity [5]: 54%
CCCCNC(=O)CCCCCCCCCCOC[C@@H]1Cc2ccccc2CN1C(=O)c1ccc(OC)cc1	inactive	0.14	
CCCCNC(=O)CCCCCCCCCCOC[C@@H]1Cc2ccccc2CN1C(=O)c1ccc(O)cc1	inactive	1.79	
CCCCNC(=O)CCCCCCCCCCOC[C@@H]1Cc2ccccc2CN1C(=O)c1ccc(C)cc1	inactive	0.132	Activity [6]: Active
CCCCNC(=O)CCCCCCCCCCOC[C@@H]1Cc2ccccc2CN1C(=O)c1ccccc1F	inactive	0.225	
CCCCNC(=O)CCCCCCCCCCOC[C@@H]1Cc2ccccc2CN1C(=O)c1cccc(C)c1	inactive	0.156	Activity [6]: Active
CCCCCCCCNC(=O)CCCCCCCCCCOC[C@@H]1Cc2ccccc2CN1C(=O)c1cccc(F)c1	inactive	0.177	
CCCCNC(=O)CCCCCCCCCCOC[C@@H]1Cc2ccccc2CN1C(=O)Cc1cccc(F)c1	inactive	0.267	Activity [6]: Active
CC/C(=C(\c1ccccc1)c1ccc(OCCN(C)C)cc1)c1ccccc1 [TAMOXIFEN]	inactive		Activity (MCF7 [3]): 0.43; Activity (MDA-MB-231): 0.65
C[C@]12CC[C@@H]3c4ccc(O)cc4C[C@@H](CCCCCCCCC[S+]([O-])CCCC(F)(F)C(F)(F)F)[C@H]3[C@@H]1CC[C@@H]2O (stereo not given in full)			Activity [5]: 48%
